The values below come from ChEMBL document CHEMBL1134460, “Terminally alkylated polyamine analogues as chemotherapeutic agents” (J Med Chem, 2001).

Data set [1] deals with S-adenosylmethionine decarboxylase (Homo sapiens) (UniProt P17707). As to the kind of experiment: Inhibition of Inhibition of human form of S-adenosyl-methionine decarboxylase enzyme (AdoMet-DC). Also noted: concentration or dose not given beside the values. The settings on record: concentration not given here.
Data set [2] relates to NCH82. As to the kind of experiment: Effect of 10 uM of compound on NCI H82 cell lines was assessed from the amount of SSAT (values in parentheses are those in the absence of compound). Format: functional, Homo sapiens. In a few lines:
(§1)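 Cells were exposed to 10 μM analogue, with untreated controls. SSAT was expressed as nmol product formed/mg protein in 24 h. The detection limit was 0.05 nmol/mg protein.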

In data set [3] the test system is NCI-H157. Briefly: Effect of exposure of H157 non-SCLC (<10 uM) for 96-h, and accumulation of compound was determined. The data set is classed as functional, Homo sapiens.
The test system of data set [4] is NCI-H157. Briefly: Effect of exposure of H157 non-SCLC to compound (<10 uM) for 96-h, on natural polyamines and accumulation of the compound; Decrease. The settings on record: Homo sapiens. Format: functional, cell-based. In a few lines:
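H157 non-SCLC cells were treated with 10 μM analogue. Cellular putrescine, spermidine and spermine, plus the intracellular analogue, were quantified and compared with untreated control cells.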

Data set [5] has as its target T1, Ornithine decarboxylase (Homo sapiens) (UniProt P11926).
T1 sequence (whole entry): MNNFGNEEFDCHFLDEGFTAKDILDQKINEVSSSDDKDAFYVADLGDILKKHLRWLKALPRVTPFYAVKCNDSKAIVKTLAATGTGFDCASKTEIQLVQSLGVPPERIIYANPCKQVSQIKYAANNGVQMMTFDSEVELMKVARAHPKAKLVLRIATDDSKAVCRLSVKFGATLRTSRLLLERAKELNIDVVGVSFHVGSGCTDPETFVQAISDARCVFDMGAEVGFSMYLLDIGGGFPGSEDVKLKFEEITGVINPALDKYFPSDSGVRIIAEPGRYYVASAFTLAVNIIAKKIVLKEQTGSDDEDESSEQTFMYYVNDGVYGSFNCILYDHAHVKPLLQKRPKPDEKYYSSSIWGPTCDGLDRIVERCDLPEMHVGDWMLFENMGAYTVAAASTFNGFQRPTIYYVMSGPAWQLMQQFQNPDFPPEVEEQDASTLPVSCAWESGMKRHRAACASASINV
As to the kind of experiment: Inhibition of ornithine decarboxylase (ODC). Also noted: concentration or dose not given beside the values. The settings on record: concentration not given here.

Data set [6] concerns NCI-H157. As to the kind of experiment: Effect of 10 uM of compound on NCI H157 cell lines was assessed from the amount of SSAT (values in parentheses are those in the absence of compound). The data set is classed as functional, Homo sapiens. In a few lines:
as §1

The target in data set [7] is T2, Diamine acetyltransferase 1 (Homo sapiens, UniProt P21673). Briefly: Effect of 10 uM on spermine/spermidine-N-acetyltransferase (SSAT) induction in non-SCLC cells. Format: cell-based. In a few lines:
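NCI H157 non-small-cell lung tumor cells were exposed to 10 μM analogue. SSAT activity was assayed and expressed as pmol product/mg protein/min, then as fold increase over untreated control cells.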

Data set [8] has as its system NCH82. As to the kind of experiment: Effect of 10 uM of compound on NCI H82 cell lines was assessed from the amount of spermine (values in parentheses are those in the absence of compound). Format: functional, Homo sapiens.
Data set [9] relates to NCH82. Briefly: Effect of 10 uM of compound on NCI H82 cell lines was assessed from the amount of spermidine (values in parentheses are those in the absence of compound). Format: functional, Homo sapiens.
In data set [10] the test system is NCI-H157. As to the kind of experiment: Spermine level in NCI H157 non-SCLC tumor cells following 24-h treatment with 10 uM of compound( Values in parentheses are control values). Format: functional, Homo sapiens. In a few lines: (§2)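 NCI H157 non-SCLC cells were exposed to 10 μM analogue alongside untreated controls. Cellular polyamines and analogue were quantified. SSAT activity was assayed in the cells and reported as pmol product/mg protein/min.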

For data set [11], the system named is NCI-H157. As to the kind of experiment: Spermine/Spermidine-N1-acetyltransferase activity in NCI H157 non-SCLC tumor cells following 24-h treatment with 10 uM of compound.( Values in parentheses are control values). The data set is classed as functional, Homo sapiens. The gist of the method:
as §2

The subject of data set [12] is NCI-H157. As to the kind of experiment: BENSpm level in NCI H157 non-SCLC tumor cells following 24-h treatment with 10 uM of compound( Values in parentheses are control values). The data set is classed as functional, Homo sapiens. The gist of the method: as §2
In data set [13] the test system is NCI-H157. As to the kind of experiment: Putrescine level in NCI H157 non-SCLC tumor cells following 24-h treatment with 10 uM of compound( Values in parentheses are control values). The data set is classed as functional, Homo sapiens. The gist of the method: as §2
Data set [14] has as its system NCI-H157. Briefly: Spermidine level in NCI H157 non-SCLC tumor cells following 24-h treatment with 10 uM of compound( Values in parentheses are control values). The data set is classed as functional, Homo sapiens. The gist of the method:
as §2

The nature of data set [15]: Half-life period as determined by N-deethylation and stepwise removal of aminopropyl equivalents. The data set is classed as ADME.
Data set [16] has as its system NCI-H157. As to the kind of experiment: CHENSpm level in NCI H157 non-SCLC tumor cells following 24-h treatment with 10 uM of compound( Values in parentheses are control values). Format: functional, Homo sapiens. In a few lines:
as §2

The subject of data set [17] is MDA-MB-231. Briefly: Growth inhibition of MDA-MB-231 breast cancer cell line. Format: functional, cell-based. The conditions noted are these: Homo sapiens.
Data set [18] deals with Hs-578T. Briefly: Growth inhibition of Hs 578.T breast cancer cell line. Format: functional, cell-based. The conditions noted are these: Homo sapiens.
Data set [19] has as its system NCI-H157. Briefly: In vitro activity against H157 non-small-cell lung tumor line (non-SCLC) cultures. The data set is classed as functional, cell-based. The conditions noted are these: Homo sapiens.
A short description of data set [20]: Growth inhibition of […] breast cancer cell line. The data set is classed as functional, cell-based. The conditions noted are these: Homo sapiens, MDA-MB-468.
In data set [21] the test system is MCF7. As to the kind of experiment: Growth inhibition of MCF-7 breast cancer cell line. Format: functional, cell-based. The conditions noted are these: Homo sapiens.
The subject of data set [22] is NCI-H157. Briefly: Activity against H157 non-SCLC cells in culture. The conditions noted are these: Homo sapiens. The data set is classed as functional, cell-based.
The target in data set [23] is T2, Diamine acetyltransferase 1. Briefly: Inhibitory activity of compound against SSAT extracted from superinduced H157 cells. Format: cell-free. In a few lines: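 SSAT came from crude extracts of superinduced H157 cells and was assayed at saturating spermidine.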
In data set [24] the test system is T47D. Briefly: Growth inhibition of T47D breast cancer cell line. The data set is classed as functional, cell-based. The settings on record: Homo sapiens.
Data set [25] has as its system ZR-75-1. As to the kind of experiment: Growth inhibition of ZR-75-1 breast cancer cell line. Format: functional, cell-based. The conditions noted are these: Homo sapiens.
Data set [26] concerns NCH82. Briefly: In vitro activity against H82 small-cell lung tumor line (SCLC) cultures. The data set is classed as functional, cell-based. The conditions noted are these: Homo sapiens.
Data set [27] has as its system Trypanosoma brucei. As to the kind of experiment: In vitro growth Inhibitory activity against K243 As-10-3 Strain of Trypanosoma brucei. Format: functional, organism-based. In a few lines:
(§3)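 In vitro growth inhibition was run against T. b. brucei LAB EATRO 110 and T. b. rhodesiense KETRI 243, KETRI 243 As-10-3 and KETRI 269. […] ">100" means no appreciable inhibition up to the highest concentration tested.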

The test system of data set [28] is Trypanosoma brucei. Briefly: In vitro growth Inhibitory activity against K243 Strain of Trypanosoma brucei. Format: functional, organism-based. In a few lines: as §3
For data set [29], the system named is Trypanosoma brucei. As to the kind of experiment: In vitro growth Inhibitory activity against LAB 110 Strain of Trypanosoma brucei. The data set is classed as functional, organism-based. The gist of the method:
as §3

Data set [30] has as its system Trypanosoma brucei. As to the kind of experiment: In vitro growth Inhibitory activity against K269 Strain of Trypanosoma brucei. Format: functional, organism-based. In a few lines:
as §3

T2 sequence (P21673 whole entry): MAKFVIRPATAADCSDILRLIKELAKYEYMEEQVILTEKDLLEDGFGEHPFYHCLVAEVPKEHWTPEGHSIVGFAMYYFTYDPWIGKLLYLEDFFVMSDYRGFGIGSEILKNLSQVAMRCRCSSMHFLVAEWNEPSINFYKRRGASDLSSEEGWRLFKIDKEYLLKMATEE

A word on the inhibition: it is the percentage by which the read-out fell short of the control. On to `CCNCCCNCCCCNCCCNCC` [BIS(ETHYL)SPERMINE], for which the inhibition in [1] and in data set [5] was > 50% throughout. In addition, the Polyamine is given as 60 nM (mg of protein)-1 in [2], 6511 nM (mg of protein)-1 in [6], 10.06 nM (mg of protein)-1 in data set [8] and 3.07 nM (mg of protein)-1 in data set [9]. In addition, in data set [3], the Amount was >20 nM (mg of protein)-1. Further, in data set [4], the “Effect on polyamine pools” value is on record as “Decrease”. Also, the Induction in data set [7] is > 500.

One may read the half-life as the time in which the quantity being followed falls by half. With `CCNCCCNCCCNCCCNCC` [BIS(ETHYL)NORSPERMINE], the Polyamine level in data set [10] stood at 0.51; in data set [12] it was 36.07; in data set [13], 0; in [14], 0; in data set [16] it was 0. The Activity in [11] is 148141 (pM of product) min-1 (mg of protein)-1. Moreover, the inhibition in data set [1] and in data set [5] was > 50% each time. Further, in data set [3], the Amount was >20 nM (mg of protein)-1. Moreover, in data set [4], the “Effect on polyamine pools” value is listed as “Decrease”. For the same molecule, the half-life in data set [15] was 1.22 h. The Induction in data set [7] is > 500.

For orientation: IC50 means the concentration needed to halve the response being measured. With `CCNCCCNCCCNCCCNCC1CC1`, the IC50 in data set [17] was 1.3 µM; in data set [18] it was 0.2 µM; in data set [19] it was 0.7 µM; in data set [20], 0.6 µM; in data set [21] it was 1.1 µM; in data set [22] it was 0.8 µM. The IC50 is 100 µM in data set [23], 0.4 µM in [24], 1.1 µM in [25] and 5.2 µM in data set [26]. In [3], the Amount is >20 nM (mg of protein)-1. For the same molecule, the “Effect on polyamine pools” value in [4] was “Decrease”. In data set [5], the inhibition is > 50%. Further, the Induction in [7] is > 500.

Take `COc1cccc(CNCCCNCCCCCCCNCCCNCc2cccc(OC)c2)c1`: the IC50 is 5.5 µM in [27], 18.5 µM in data set [28], 22 µM in [29] and 16.5 µM in [30].
